Measurements taken from ChEMBL document CHEMBL4011654, “Mitochondria-Targeted Lupane Triterpenoid Derivatives and Their Selective Apoptosis-Inducing Anticancer Mechanisms” (J Med Chem, 2017).
Activity calls are given as the source filed them. The rule behind the calls is not given here.

Assays:
K562 [1] = test: Antitumor activity against CM-Dil-labeled human K562 cells xenografted in wild-type zebrafish embryos assessed as reduction in cell migration at 10 ug/ml measured after 48 hrs by confocal microscopic analysis; assay type: functional, cell-based
Method in brief: (§1)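 K562 cells labelled with CM-Dil, suspended in FBS-free medium at (1 × 107)/mL and microinjected into wild-type zebrafish embryos kept at 28 °C in embryonic medium. After 4 h, embryos with the same injection spot were pooled at 15−20 per well and exposed to compound; Taxol served as positive control. At 48 h, confocal imaging gave fluorescent area (migration) and fluorescence intensity (cell number); n = 15.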

K562 [2] = test: Antitumor activity against CM-Dil-labeled human K562 cells xenografted in wild-type zebrafish embryos assessed as tumor growth inhibition at 10 ug/ml measured after 48 hrs by confocal microscopic analysis; assay type: functional, cell-based; method in brief: as §1
K562 [3] = test: Cytotoxicity against human K562 cells assessed as cell growth inhibition after 48 hrs by MTT assay; assay type: functional, cell-based; conditions: K562, 48 h
Method in brief: (§2)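 Suspension cells seeded at 5000/well (HL-60 in IMDM, K562 in RPMI, both with 10% FBS) and treated. MTT then added for 4 h at 37 °C; plates centrifuged at 3000 rpm for 30 min, medium removed, DMSO added, OD570 read. IC50 taken as concentration giving 50% growth inhibition; triplicate.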

HL-60 = test: Cytotoxicity against human HL60 cells assessed as cell growth inhibition after 48 hrs by MTT assay; assay type: functional, cell-based; conditions: HL-60, 48 h; method in brief: as §2
ECa-109 cell line = test: Cytotoxicity against human ECA109 cells assessed as cell growth inhibition after 48 hrs by MTT assay; assay type: functional, cell-based; conditions: ECa-109, 48 h
Method in brief: (§3)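 Adherent cells seeded at 5000/well, left 16−24 h, then exposed 48 h at 37 °C, 5% CO2 in RPMI with 10% FBS. Medium refreshed, MTT added for 4 h at 37 °C, medium removed, formazan dissolved in DMSO, OD570 read. IC50 taken as concentration inhibiting growth by 50%; triplicate.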

A549 = test: Cytotoxicity against human A549 cells assessed as cell growth inhibition after 48 hrs by MTT assay; assay type: functional, cell-based; conditions: A549, 48 h; method in brief: as §3
HepG2 = test: Cytotoxicity against human HepG2 cells assessed as cell growth inhibition after 48 hrs by MTT assay; assay type: functional, cell-based; conditions: HepG2, 48 h; method in brief: as §3
L02 = test: Cytotoxicity against human HL-7702 cells assessed as cell growth inhibition after 48 hrs by MTT assay; assay type: cell-based; conditions: L02, 48 h; method in brief: as §3

SMILES	Activity (K562 [1])	TGI (K562 [2])	IC50 (K562 [3]) [µM]	IC50 (HL-60) [µM]	IC50 (ECa-109 cell line) [µM]	IC50 (A549) [µM]	IC50 (HepG2) [µM]	IC50 (L02) [µM]
CC(=O)O[C@H]1C(=O)[C@@]2(C)[C@H]([C@H](OC(=O)c3ccccc3)[C@]3(O)C[C@H](OC(=O)[C@H](O)[C@@H](NC(=O)c4ccccc4)c4ccccc4)C(C)=C1C3(C)C)[C@]1(OC(C)=O)CO[C@@H]1C[C@@H]2O	Active	Active						
C=C(C)[C@@H]1CC[C@]2(C(=O)OC)CC[C@]3(C)[C@H](CC[C@@H]4[C@@]5(C)CC[C@H](OC(=O)CCCC[P+](c6ccccc6)(c6ccccc6)c6ccccc6)C(C)(C)[C@@H]5CC[C@]43C)[C@@H]12			3.58	3.11	4.75	4.99	4.35	6.3
C=C(C)[C@@H]1CC[C@]2(C(=O)O)CC[C@]3(C)[C@H](CC[C@@H]4[C@@]5(C)CC[C@H](O)C(C)(C)[C@@H]5CC[C@]43C)[C@@H]12 [BETULINIC ACID]			22	18.5	28.1	17.1	25.3	35.1
C=C(C)[C@@H]1CC[C@]2(C(=O)OCC)CC[C@]3(C)[C@H](CC[C@@H]4[C@@]5(C)CC[C@H](OC(=O)CCCC[P+](c6ccccc6)(c6ccccc6)c6ccccc6)C(C)(C)[C@@H]5CC[C@]43C)[C@@H]12			4.03	2.75	6.04	4.79	4.54	7.85
C=C(C)[C@@H]1CC[C@]2(COC(=O)CCCC[P+](c3ccccc3)(c3ccccc3)c3ccccc3)CC[C@]3(C)[C@H](CC[C@@H]4[C@@]5(C)CC[C@H](OC=O)C(C)(C)[C@@H]5CC[C@]43C)[C@@H]12			0.81	0.71	0.95	1.1	1.11	8.32
